# Laboratory results from ChEMBL document CHEMBL1255395, “Laninamivir prodrug CS-8958, a long-acting neuraminidase inhibitor, shows superior anti-influenza virus activity after a single administration” (Antimicrob Agents Chemother, 2010).
# Calls of active or inactive are those of the source. The calls are words filed in the database; no cut-off is given here.
# Key:
# Influenza B virus [1] = test: Antimicrobial activity against Influenza B virus (B/Hong Kong/05/1972) infected in BALB/c mouse assessed as increase in mouse survival at 1.1 mg/kg, itn administered for 7 days before infection measured at day 20; type: functional
# Influenza A virus [2] = test: Antimicrobial activity against Influenza A virus (A/Puerto Rico/8/34(H1N1)) infected in BALB/c mouse assessed as increase in mouse survival at 3.3 mg/kg, itn administered for 7 days before infection; type: functional, organism-based; design: dose 3.3 mg/kg; conditions: A/Puerto Rico/8/1934(H1N1)
# Influenza A virus [3] = test: Antimicrobial activity against Influenza A virus (A/Puerto Rico/8/34(H1N1)) infected in BALB/c mouse assessed as reduction in viral titer in lung at 0.17 mg/kg, itn administered 11 hrs post infection measured after 83 hrs post infection; type: functional, organism-based; design: dose 0.17 mg/kg; conditions: A/Puerto Rico/8/1934(H1N1)
# How it was run: (§1)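 BALB/c mice infected intranasally with A/PR/8/34 at 30 PFU. Intranasal dosing at 0.5 μmol/kg began at 11 hpi, either repeated twice daily or given once followed by twice-daily saline. Lungs (n = 3) were taken at 35, 59 and 83 hpi and homogenized. Titers were measured by MDCK plaque assay as log10 PFU/lungs. Two-way ANOVA and Dunnett test were applied.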
# Influenza A virus [4] = test: Antimicrobial activity against Influenza A virus (A/Puerto Rico/8/34(H1N1)) infected in BALB/c mouse assessed as reduction in viral titer in lung at 0.17 mg/kg, itn administered 11 hrs post infection measured after 35 hrs post infection; type: functional, organism-based; design: dose 0.17 mg/kg; conditions: A/Puerto Rico/8/1934(H1N1); how it was run: as §1
# Influenza A virus [5] = test: Antimicrobial activity against Influenza A virus (A/Puerto Rico/8/34(H1N1)) infected in BALB/c mouse assessed as increase in mouse survival at 7 mg/kg, itn administered for 7 days before infection; type: functional, organism-based; design: dose 7 mg/kg; conditions: A/Puerto Rico/8/1934(H1N1)
# Influenza A virus [6] = test: Antimicrobial activity against Influenza A virus (A/Puerto Rico/8/34(H1N1)) infected in BALB/c mouse assessed as reduction in viral titer in lung at 0.17 mg/kg, itn administered 11 hrs post infection measured after 59 hrs post infection; type: functional, organism-based; design: dose 0.17 mg/kg; conditions: A/Puerto Rico/8/1934(H1N1); how it was run: as §1
# Influenza A virus [7] = test: Antimicrobial activity against Influenza A virus (A/Puerto Rico/8/34(H1N1)) infected in BALB/c mouse assessed as increase in mouse survival at 14 mg/kg, itn administered for 7 days before infection; type: functional, organism-based; design: dose 14 mg/kg; conditions: A/Puerto Rico/8/1934(H1N1)
# Influenza A virus [8] = test: Antimicrobial activity against Influenza A virus (A/Puerto Rico/8/34(H1N1)) infected in BALB/c mouse assessed as reduction in viral titer in lung at 14 mg/kg, itn administered for 7 days before infection; type: functional, organism-based; design: dose 14 mg/kg; conditions: A/Puerto Rico/8/1934(H1N1)
# How it was run: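 Female BALB/c mice (5–6 wk) given one intranasal dose in saline (50 μl) 7 days before intranasal infection with A/PR/8/34, 500 PFU. Lungs (three mice per time point) excised on days 1, 2, 3 and 4 and homogenized in PBS-BSA/PS. Titer determined by MDCK plaque assay, read as log10 PFU/lungs, mean ± SD (n = 3). AUC expressed as percent of saline control.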
# Influenza B virus [9] = test: Antimicrobial activity against Influenza B virus (B/Malaysia/2506/2004) infected itn dosed Mustela putorius furo assessed as nasal viral titer treated after 4 hrs post infection measured after 3 days; type: functional, organism-based
# How it was run: (§2)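 Ferrets (600–800 g), seronegative by hemagglutination inhibition, anaesthetized with ketamine/xylazine and infected with B/Malaysia/2506/2004, 1,000 PFU/100 μl. From 4 hpi they received either a single intranasal dose (saline, 0.05 or 0.5 μmol/kg) or 25 mg/kg oral twice daily. Nasal wash titers measured by MDCK plaque assay on days 1, 2 and 3, log10 PFU/ml (n = 5). Undetectable samples entered at the lower limit of detection.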
# Influenza A virus [10] = test: Antimicrobial activity against Influenza A virus (A/Puerto Rico/8/34(H1N1)) infected in BALB/c mouse assessed as increase in mouse survival at 1.7 mg/kg, itn administered for 7 days before infection; type: functional, organism-based; design: dose 1.7 mg/kg; conditions: A/Puerto Rico/8/1934(H1N1)
# How it was run: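 Single intranasal dose in saline (50 μl) given to anesthetized female BALB/c mice 7 days before intranasal infection with A/PR/8/34 at 500 PFU, n = 12. Survival was checked daily to day 20. Groups were compared with saline controls by Kaplan-Meier and log-rank test, with Bonferroni adjustment where needed.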
# Influenza B virus [11] = test: Antimicrobial activity against Influenza B virus (B/Hong Kong/05/1972) infected in BALB/c mouse assessed as increase in mouse survival at 3.3 mg/kg, itn administered for 7 days before infection; type: functional, organism-based; design: dose 3.3 mg/kg
# Influenza B virus [12] = test: Antimicrobial activity against Influenza B virus (B/Hong Kong/05/1972) infected in BALB/c mouse assessed as increase in mouse survival at 1.1 mg/kg, itn administered for 7 days before infection; type: functional, organism-based; design: dose 1.1 mg/kg
# Influenza A virus [13] = test: Antimicrobial activity against Influenza A virus (A/Puerto Rico/8/34(H1N1)) infected in BALB/c mouse assessed as increase in mouse survival at 1.6 mg/kg, itn administered for 7 days before infection; type: functional, organism-based; design: dose 1.6 mg/kg; conditions: A/Puerto Rico/8/1934(H1N1)
# Influenza B virus [14] = test: Antimicrobial activity against Influenza B virus (B/Malaysia/2506/2004) infected itn dosed Mustela putorius furo assessed as nasal viral titer treated after 4 hrs post infection measured after 1 day; type: functional, organism-based; how it was run: as §2
# Influenza A virus [15] = test: Antimicrobial activity against Influenza A virus (A/Puerto Rico/8/34(H1N1)) infected in BALB/c mouse assessed as increase in mouse survival at 4.7 mg/kg, itn administered for 7 days before infection; type: functional, organism-based; design: dose 4.7 mg/kg; conditions: A/Puerto Rico/8/1934(H1N1)
# Influenza B virus [16] = test: Antimicrobial activity against Influenza B virus (B/Hong Kong/05/1972) infected in BALB/c mouse assessed as increase in mouse survival at 9.6 mg/kg, itn administered for 7 days before infection; type: functional, organism-based; design: dose 9.6 mg/kg
# Influenza B virus [17] = test: Antimicrobial activity against Influenza B virus (B/Malaysia/2506/2004) infected itn dosed Mustela putorius furo assessed as nasal viral titer treated after 4 hrs post infection measured after 2 days; type: functional, organism-based; how it was run: as §2
compound,measurement,setting,value
CC(=O)N[C@H]1[C@H]([C@H](O)[C@H](O)CO)OC(C(=O)O)=C[C@@H]1NC(=N)N [ZANAMIVIR],Activity,Influenza B virus [1],36%
same,Activity,Influenza A virus [2],Active
same,Activity,Influenza A virus [3],Active
same,Activity,Influenza A virus [4],Active
same,Activity,Influenza A virus [5],Active
same,Activity,Influenza A virus [6],Active
same,Activity,Influenza A virus [7],Active
same,Activity,Influenza A virus [8],Active
same,Activity,Influenza B virus [9],Dose-dependent effect
same,Activity,Influenza A virus [10],Active
same,Activity,Influenza B virus [11],Active
same,Activity,Influenza B virus [12],Active
same,Activity,Influenza A virus [13],Active
same,Activity,Influenza B virus [14],Dose-dependent effect
same,Activity,Influenza A virus [15],Active
same,Activity,Influenza B virus [16],Active
same,Activity,Influenza B virus [17],Dose-dependent effect
